≈ marks a conversion by molar mass, not a printed value.
What follows are compounds tested on Mycobacterium tuberculosis (assay: Antimycobacterial activity against Mycobacterium bovis BCG after 7 days by broth microdilution method). Conditions: variant bovis BCG, 168 h.
Format: functional
Outline: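 Strains were pre-grown in Middlebrook 7H11 with OADC. The microdilution assay ran in sealed 96-well plates at 37 °C and was read after 72 h for M. smegmatis mc²155 and after 7 days for M. bovis BCG.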

| SMILES | MIC [µg/mL] |
| --- | --- |
| C=CCn1cc(C(=O)OCC)c(=O)c2ccc3c(nnn3Cc3ccccc3)c21 | 64 (≈ 165 µM) |
| Cn1nnc2c3c(ccc21)c(=O)c(C(=O)O)cn3CC1CCC1 | 16 (≈ 51.2 µM) |
| CCOC(=O)c1cn(C)c2c(ccc3c2nnn3Cc2ccccc2)c1=O | 64 (≈ 177 µM) |
| CCCCn1cc(C(=O)OCC)c(=O)c2ccc3c(nnn3Cc3ccccc3)c21 | 64 (≈ 158 µM) |
| CCOC(=O)c1cn(CC2CC2)c2c(ccc3c2nnn3C)c1=O | 64 (≈ 196 µM) |
| CCCCn1cc(C(=O)O)c(=O)c2ccc3c(nnn3Cc3ccccc3)c21 | 64 (≈ 170 µM) |
| Cn1nnc2c3c(ccc21)c(=O)c(C(=O)O)cn3C(C)(C)C | 16 (≈ 53.3 µM) |
| Cn1cc(C(=O)O)c(=O)c2ccc3c(nnn3C)c21 | 4 (≈ 15.5 µM) |
| CCOC(=O)c1cn(C(C)(C)C)c2c(ccc3c2nnn3C)c1=O | 8 (≈ 24.4 µM) |
| CC[C@@H](CO)NCCN[C@@H](CC)CO [ETHAMBUTOL] | 2 (≈ 9.79 µM) |
| CCOC(=O)c1cn(CC)c2c(ccc3c2nnn3Cc2ccccc2)c1=O | > 128 |
| CCn1cc(C(=O)O)c(=O)c2ccc3c(nnn3Cc3ccccc3)c21 | 16 (≈ 45.9 µM) |
| O=C(O)c1cn(C2CC2)c2cc(N3CCNCC3)c(F)cc2c1=O [CIPROFLOXACIN] | 0.25 (≈ 0.754 µM) |
| C=CCn1cc(C(=O)O)c(=O)c2ccc3c(nnn3Cc3ccccc3)c21 | 8 (≈ 22.2 µM) |
| Cn1cc(C(=O)O)c(=O)c2ccc3c(nnn3Cc3ccccc3)c21 | 4 (≈ 12 µM) |
| C=C(C)Cn1cc(C(=O)OCC)c(=O)c2ccc3c(nnn3C)c21 | > 128 |
| Cn1nnc2c3c(ccc21)c(=O)c(C(=O)O)cn3CC1CC1 | 16 (≈ 53.6 µM) |
| CCOC(=O)c1cn(CC2CCC2)c2c(ccc3c2nnn3C)c1=O | 64 (≈ 188 µM) |
| C=C(C)Cn1cc(C(=O)O)c(=O)c2ccc3c(nnn3C)c21 | 32 (≈ 107 µM) |
